Among the data in the array DNA melting data of Ke et al. (doi:10.1101/2024.01.08.574731) are Tm and folding enthalpy values, retold here.

A short description of data set [1]: melting temperature; fluorescence melt of hairpins on a sequencing array, two-state fit, raised by 9.35 °C to match UV melts. The note with it: sodium 0.088 M. Put shortly:
(§1)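 Bootstrapped two-state fits yielded melting temperature and folding enthalpy for library hairpins. Cy3 fluorescence, with annealed Cy3 and quencher oligos, was imaged on a sequenced MiSeq flow cell in 50 mM Na-HEPES pH 8.0, 25 mM NaCl in 2.5 °C steps up to 60 °C, and normalised to pre-quench Cy3 and to control constructs. Four replicates were combined by inverse variance, and fitted temperatures were raised by 9.35 °C to match UV melts.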

Data set [2] in a line: folding enthalpy; higher = less favourable; fluorescence melt of hairpins on a sequencing array, two-state fit. The note with it: sodium 0.088 M. Put shortly: as §1

For GGGGCCGGAAACGACCCC ((((.((....)).)))), the Tm in data set [1] came out at 59.2 °C. Further, the folding enthalpy in data set [2] was -44.1 kcal/mol.

As for GGGGCGCCGAAAGGCCCC (((..(((....)))))), the Tm in data set [1] stood at 66.1 °C. The folding enthalpy in data set [2] was -15 kcal/mol.

As for GGGGCTTCGAAAGAACCC (((..(((....)))))), in data set [1], the Tm is 49.1 °C. The folding enthalpy in data set [2] is -20.4 kcal/mol.

Take GGGGGAACGAAAGTTCCC (((..(((....)))))): the Tm in data set [1] turned out to be 64.3 °C. The folding enthalpy in data set [2] was -8.07 kcal/mol.

On to GGGGGCGAAAGCCGGCCC ((((((....)))..))), for which, in data set [1], the Tm stood at 48 °C. Moreover, the folding enthalpy in data set [2] was -14.3 kcal/mol.

Consider GGGGGCGAAAGCCTCCC ((((((....))).))), for which the Tm in data set [1] was 66.1 °C. For the same sequence, the folding enthalpy in data set [2] is -15.7 kcal/mol.

Turning to GGGGGCGAAAGCCTTCCC ((((((....)))..))), the Tm in data set [1] was 42.3 °C. Also, the folding enthalpy in data set [2] is -13.1 kcal/mol.

Take GGGGGGAAACCCCC (((((....))))): the Tm in data set [1] was 65.9 °C. Besides, in data set [2], the folding enthalpy was -21.5 kcal/mol.

With GGGGGGGGAAACCCCTCC ((.((((....)))).)), the Tm in data set [1] stood at 60.9 °C. The folding enthalpy in data set [2] is -17.5 kcal/mol.

For the sequence GGGGGGGGAAACCCTCCC (((.(((....))).))), the Tm in data set [1] amounted to 59.4 °C. In data set [2], the folding enthalpy was -31.3 kcal/mol.

Turning to GGGGGGGGAAACTCCCCC (((((.(....).))))), the Tm in data set [1] is 64.3 °C. The folding enthalpy in data set [2] was -20.3 kcal/mol.

Regarding GGGGGTGGAAACACTCCC (((.(((....))).))), the Tm in data set [1] was 56.5 °C. Further, in data set [2], the folding enthalpy is -37.6 kcal/mol.

GGGGTAGGAAACCACCCC (((((.(....).))))): the Tm in data set [1] worked out at 50.7 °C. Besides, the folding enthalpy in data set [2] was -30.2 kcal/mol.

For the sequence GGGGTCACGAAAGTGCCC (((..(((....)))))), the Tm in data set [1] is 58.8 °C. Moreover, in data set [2], the folding enthalpy is -21.4 kcal/mol.

As to GGGGTCCCGAAAGGGCCC (((..(((....)))))), the Tm in data set [1] was found to be 65.3 °C. Also, in data set [2], the folding enthalpy is -14.6 kcal/mol.

As for GGGGTCGAAAGACACCCC ((((((....)))..))), in data set [1], the Tm is 61.8 °C. In data set [2], the folding enthalpy was -12.6 kcal/mol.

On to GGGGTCGAAAGACAGCCC ((((((....)))..))), for which the Tm in data set [1] is 46.2 °C. In addition, the folding enthalpy in data set [2] was -16.6 kcal/mol.

Take GGGGTCGAAAGACCACCC ((((((....)))..))): the Tm in data set [1] amounted to 54.7 °C. Moreover, in data set [2], the folding enthalpy was -12.7 kcal/mol.

GGGGTCGAAAGACGCCC ((((((....))).))): the Tm in data set [1] worked out at 57.7 °C. Besides, the folding enthalpy in data set [2] is -18.8 kcal/mol.

GGGGTCGAAAGACTCCCC ((((((....)))..))): the Tm in data set [1] was 54.3 °C. In addition, the folding enthalpy in data set [2] is -22.2 kcal/mol.

Consider GGGGTCGCGAAAGCGCCC (((..(((....)))))), for which the Tm in data set [1] is 60.7 °C. Further, the folding enthalpy in data set [2] was -16.4 kcal/mol.

With GGGGTCGGAAACGATCCC (((.(((....))).))), in data set [1], the Tm came out at 59.7 °C. In addition, the folding enthalpy in data set [2] is -48.4 kcal/mol.

In the case of GGGGTCGGAAACGGTCCC (((..((....))..))), the Tm in data set [1] was found to be 49.4 °C. Also, the folding enthalpy in data set [2] was -37.3 kcal/mol.

Turning to GGGGTGGGAAACTGCCCC ((((..(....)..)))), the Tm in data set [1] is 51.7 °C. Further, the folding enthalpy in data set [2] is -30.2 kcal/mol.

GGGGTTCCGAAAGGACCC (((..(((....)))))): the Tm in data set [1] was 56.2 °C. Moreover, the folding enthalpy in data set [2] is -32.6 kcal/mol.

Take GGGGTTCGAAAGAAGCCC (((.(((....))).))): the Tm in data set [1] was 66.3 °C. The folding enthalpy in data set [2] was -41.5 kcal/mol.

For GGGGTTGGAAACAGCCTC (.((.((....)).)).), in data set [1], the Tm was found to be 39.1 °C. Moreover, the folding enthalpy in data set [2] was -21.6 kcal/mol.

For the sequence GGGGTTTCGAAAGAACCC (((..(((....)))))), the Tm in data set [1] amounted to 50.8 °C. Further, the folding enthalpy in data set [2] is -32.9 kcal/mol.

For GGGTAAGGAAACTTACCC (((((((....))))))), the Tm in data set [1] was 58.6 °C. The folding enthalpy in data set [2] is -44.9 kcal/mol.

GGGTAAGGAAACTTACTC (.(((((....))))).): the Tm in data set [1] is 37.9 °C. In addition, the folding enthalpy in data set [2] was -23.7 kcal/mol.

GGGTACCGAAAGGTTCCC (((.(((....))).))): in data set [1], the Tm stood at 56.2 °C. Moreover, the folding enthalpy in data set [2] was -30.3 kcal/mol.

Regarding GGGTACGAAAGTAGCCCC ((((((....)))..))), in data set [1], the Tm is 55 °C. Also, the folding enthalpy in data set [2] was -14.5 kcal/mol.

On to GGGTACGGAAACGTACTC (.(((((....))))).), for which the Tm in data set [1] worked out at 51.2 °C. The folding enthalpy in data set [2] is -16.1 kcal/mol.

On to GGGTACGGAAACGTGCTC (.(.(((....))).).), for which the Tm in data set [1] came to 43.1 °C. Moreover, the folding enthalpy in data set [2] was -21.5 kcal/mol.

As for GGGTAGGGAAACCCACCC ((((.((....)).)))), in data set [1], the Tm worked out at 48.3 °C. The folding enthalpy in data set [2] is -29.2 kcal/mol.

In the case of GGGTAGGGAAACTTACCC (((((.(....).))))), the Tm in data set [1] stood at 45.8 °C. Besides, the folding enthalpy in data set [2] is -29.5 kcal/mol.

Turning to GGGTATCGAAAGATCCCC (((.(((....))).))), the Tm in data set [1] stood at 50.2 °C. Further, the folding enthalpy in data set [2] was -22.7 kcal/mol.
